High-throughput results (PubChem)
CHRM5 antagonist: blocks acetylcholine activation of human M5 receptor. P08912. CHO-hM5 cells, Fluo-8 calcium fluorescence, ACh EC80. inhibition, % at 3 µM. 0.59% of 360,000 active;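 active means inhibition above a per-plate cutoff, the mean of that plate's test compounds plus 3 SD, cut at about 27% in these data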
Target sequence (P08912 whole entry, looked up): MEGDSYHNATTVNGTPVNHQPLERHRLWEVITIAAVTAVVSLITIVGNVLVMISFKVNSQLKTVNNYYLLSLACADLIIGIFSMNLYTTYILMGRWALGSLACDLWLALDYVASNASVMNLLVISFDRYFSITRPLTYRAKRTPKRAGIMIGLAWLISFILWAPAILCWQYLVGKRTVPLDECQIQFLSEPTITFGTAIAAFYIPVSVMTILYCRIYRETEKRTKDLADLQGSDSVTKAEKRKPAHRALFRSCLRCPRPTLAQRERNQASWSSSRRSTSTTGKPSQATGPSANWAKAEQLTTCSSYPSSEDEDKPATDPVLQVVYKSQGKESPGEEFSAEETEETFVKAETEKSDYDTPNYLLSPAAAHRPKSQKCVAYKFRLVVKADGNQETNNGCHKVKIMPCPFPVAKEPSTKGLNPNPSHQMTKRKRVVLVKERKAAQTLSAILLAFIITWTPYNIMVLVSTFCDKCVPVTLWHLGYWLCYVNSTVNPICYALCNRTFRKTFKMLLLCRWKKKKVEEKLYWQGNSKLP
CHRM5 agonist: agonists of human muscarinic M5 receptor (CHRM5); P08912; CHO-K1 hM5 cells, Fluo-8 calcium fluorescence; 0% DMSO wells, 100% maximal acetylcholine response; activation, % at 3 µM; 0.19% of 360,000 active;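 active means activation above the run's mean over test compounds plus 3 SD, cut at about 23% in these data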;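 further: signal is peak over basal fluorescence ratio across the kinetic read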
CHRM4 agonist: CHRM4 agonism in calcium assay; P08173; CHO-K1 hM4/Gqi5, Fluo-8 calcium fluorescence; vehicle 0%, full acetylcholine response 100%; activation, % at 3 µM; 0.14% of 360,000 active; AID 624127;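 active means activation above the run mean over all test wells plus 3 SD, cut at about 32% in these data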;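 further: peak over basal fluorescence ratio per well then scaled between controls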
CHRM5 PAM: potentiates acetylcholine response at human M5 receptor; CHO-K1 hM5, Fluo-8 calcium, ACh EC20 PAM; 0% = ACh EC20, 100% = ACh EC100; activation, % at 3 µM; 0.3% of 360,000 active;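 active means activation above the run cutoff, the mean activation of all test compounds plus 3 SD, cut at about 18% in these data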
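Replicates: One well per compound, no replicates | System: Human M5 receptor in CHO-K1 cells | Benchmarks: Low control EC20 acetylcholine (0%), high control EC100 acetylcholine (100%) | Probe or stimulus: Acetylcholine, EC20 level | Times: Fluo-8 loading 80 min at 37 °C plus 30 min room temperature | Signal: Intracellular calcium via Fluo-8 fluorescence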
M4 antag: antagonists of human muscarinic M4 receptor (CHRM4); P08173; CHO-hM4 cells, ACh EC80, Fluo-8 calcium fluorescence; inhibition, % at 3 µM; 0.73% of 360,000 active;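 active means inhibition above its plate's cutoff, the mean inhibition of sample wells plus 3 SD, cut at about 27% in these data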
CHRM4 PAM: positive allosteric modulators of human muscarinic M4 receptor; activation, % at 3 µM; CHO-K1 hM4/Gqi5, Fluo-8 calcium fluorescence, ACh EC20; 0% = ACh EC20, 100% = maximal ACh; 0.4% of 360,000 active;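 active means activation above its plate's cutoff, the mean activation of sample wells plus 3 SD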
A number is an active result; 0 = inactive; ! = not active in a repeat. In the library only some 1.8% were active in any assay of this set; here they are far more common.

SMILES | CHRM5 antagonist | CHRM5 agonist | CHRM4 agonist | CHRM5 PAM | M4 antag | CHRM4 PAM
Cc1ccccc1NC(=O)Cc1nc(COC(=O)Cc2cccc(C(F)(F)F)c2)cs1 | 0 | 0 | 0 | 0 | 0 | 0
O=C(NC(=S)Nc1ccc(F)c([N+](=O)[O-])c1)c1ccccc1F | 0 | 0 | 0 | 0 | 0 | 0
CC(CCc1ccccc1)NC(=O)C(C)OC(=O)c1ccco1 (centres undefined) | 0 | 0 | 0 | 0 | 0 | 0
COc1ccc(OC)c(NC(=O)CSc2nc(C)cs2)c1 | 0 | 0 | 0 | 0 | 0 | 45
Cc1ccccc1C(=O)N=c1ccn(-c2nc3ccccc3nc2NS(=O)(=O)c2ccccc2)cc1 | 0 | 0 | 0 | 0 | 0 | 0
COc1ccc(-c2[nH]ncc2Oc2ccccc2OC)c(O)c1 | 0 | 0 | 0 | 0 | 0 | 19
C[N+]1(C)CC[C@H](OC(=O)[C@@](O)(c2ccccc2)C2CCCC2)C1 | 98.8 | 0 | 0 | 0 | 99.0 | 0
CC1(C)CC(NCCN2CCN(C3=CC(=C(C#N)C#N)CC(C)(C)C3)CC2)=CC(=C(C#N)C#N)C1 | 0 | 0 | 0 | 0 | 0 | 0
CN(C(=O)CSc1nccc(=O)[nH]1)C1CCCCC1 | 0 | 0 | 0 | 0 | 0 | 22
O=C(NCc1cccs1)c1csc([C@@H]2C[C@H](O)[C@@H](CO)O2)n1 | 0 | 0 | 0 | 0 | 0 | 0
CC1(C(=O)Nc2ccc3ccccc3c2)CCC(=O)N1C1CC1 (centres undefined) | 0 | 0 | 0 | 0 | 0 | 0
CCn1c(SCC(=O)c2cc(C)n(CC3CCCO3)c2C)nc2ccccc21 (centres undefined) | 0 | 0 | 0 | 0 | 0 | 0
Cc1cccc(C(=O)NC(=S)NNC(=O)COc2c(C)cccc2C)c1 | 0 | 0 | 0 | 0 | 0 | 23
CCOC(=O)c1[nH]c(C)c(C(=O)/C=C/c2ccc(C(=O)O)cc2)c1C | 0 | 0 | 0 | 0 | 0 | 0
O=C(c1ccc([N+](=O)[O-])cc1)N(Cc1ccc(Cl)cc1)N1C(=O)CCCC1=O | 0 | 0 | 0 | 0 | 0 | 0
COc1ccccc1C(c1c(N)n(C)c(=O)n(C)c1=O)C(C)[N+](=O)[O-] (centres undefined) | 28 | 0 | 0 | 0 | 0 | 0
Cn1nc(Cc2cccc3ccccc23)c(C#N)c1N | 0 | 0 | 0 | 0 | 0 | 0
COCCN1C(=O)C(=O)/C(=C(/O)c2ccc(S(=O)(=O)N3CCCCC3)cc2)C1c1ccc(O)c(OC)c1 (centres undefined) | 0 | 0 | 0 | 0 | 0 | 0
O=C1CCC(=O)N1c1ccc(NC2CCN(Cc3ccccc3)CC2)c([N+](=O)[O-])c1 | 0 | 0 | 0 | 0 | 0 | 0
Cc1ccc(NC(=S)NC2CCSc3ccccc32)cc1 (centres undefined) | 49 | 0 | 0 | 0 | 75 | 0
CCOc1cc(/C=C2\SC(=S)N(C(C(=O)O)c3ccccc3)C2=O)ccc1O (centres undefined) | 0 | 61.1 | 52.1 | 0 | 0 | 0
COc1ccc(/C=C/CN2CCC(Oc3ccc(C(=O)N4CCCCC4)cc3)CC2)cc1 | 35 | 0 | 0 | 0 | 31 | 0
CC1(C(=O)N2CC3(CC(c4cccc(NC(=O)CC(c5ccccc5)c5ccccc5)c4)=NO3)C[C@@H]2C(N)=O)CC1 (some centres undefined) | 0 | 0 | 0 | 0 | 0 | 0
Cc1nn(-c2cc(C(F)(F)F)ccc2Cl)c2nc(C(Cl)(Cl)Cl)[nH]c(=O)c12 | 0 | 0 | 0 | 19 | 0 | 0
Fc1ccccc1CNC(=S)Nc1cccc(C(F)(F)F)c1 | 27 | 0 | 0 | 0 | 0 | 0
SMILES | CHRM5 antagonist | CHRM5 agonist | CHRM4 agonist | CHRM5 PAM | M4 antag | CHRM4 PAM
Cc1c(Br)c([N+](=O)[O-])nn1CC(=O)N1CCc2ccccc2C1 | 0 | 0 | 0 | 0 | 0 | 0
O=C(O)CSCC(=O)N1N=C2/C(=C/c3ccccc3)CCCC2C1c1ccccc1 (centres undefined) | 0 | 0 | 0 | 0 | 0 | 16.1
OCCN1CCN(CCCN2c3ccccc3CCc3ccccc32)CC1 | 0 | 0 | 0 | 0 | 0 | 0
Cc1noc(COc2ccccc2OCC(N)=O)n1 | 0 | 0 | 0 | 0 | 0 | 0
CC(N)=Nc1ccc([N+](=O)[O-])cc1 | 0 | 0 | 0 | 0 | 0 | 0
COc1ccc(Cc2nnc(SC(C)C(=O)Nc3ccc(C(N)=O)cc3)o2)cc1 (centres undefined) | 0 | 0 | 0 | 0 | 0 | 0
O=C(CCN1CCc2ccccc2C1)Nc1ccccc1 | 0 | 0 | 0 | 35 | 0 | 0
C=CCN1CC(=O)N2Cc3[nH]c4ccccc4c3C[C@H]2C1=O | 0 | 0 | 0 | 0 | 43.1 | 0
CCC(Sc1nc2c(cnn2-c2ccc(Cl)cc2)c(=O)[nH]1)C(=O)OC (centres undefined) | 0 | 0 | 0 | 0 | 40.5 | 0
COc1ccc(Br)c(Cn2c(C)c(C(=O)NCc3cccc([N+](=O)[O-])c3)sc2=O)c1 | 0 | 0 | 0 | 0 | 31 | 0
COc1ccccc1N1C(=O)C2C3C=CC(CC3)C2C1=O (centres undefined) | 0 | 0 | 0 | 0 | 0 | 0
CC(=O)c1ccc(S(=O)(=O)N2CCN(c3nn(C)c(=O)n(C)c3=O)CC2)cc1 | 0 | 0 | 0 | 0 | 0 | 0
Cc1ccc(OCCC(=O)OCC(=O)c2ccc3c(c2)NC(=O)CO3)cc1 | 0 | 0 | 0 | 0 | 0 | 0
CC(C)(C)c1ccc(Nc2n[nH]c3ccccc23)cc1 | 0 | 0 | 0 | 0 | 0 | 21
O=S(=O)(Nc1ccc(S(=O)(=O)N2CCCC2)cc1)c1ccc(F)cc1 | 0 | 0 | 0 | 0 | 0 | 0
CC1CN(c2nc3ccccc3nc2SCC(=O)Nc2cccc(C(F)(F)F)c2)CC(C)O1 (centres undefined) | 0 | 0 | 0 | 0 | 0 | 0
Cc1cccc(C)c1-n1nnnc1C(c1cccs1)N1CCN(C/C=C/c2ccccc2)CC1 (centres undefined) | 29 | 0 | 0 | 0 | 0 | 0
CO/N=C/c1ccc(N2CCN(C(=O)c3ccc(F)cc3)CC2)c([N+](=O)[O-])c1 | 0 | 0 | 0 | 0 | 56 | 57
Cc1ccc(CN2CCNC(=O)C2CC(=O)NC2CCCCCC2)cc1 (centres undefined) | 0 | 0 | 0 | 0 | 0 | 0
O=S1(=O)N=C(Nc2ccc(O)cc2)c2ccccc21 | 0 | 0 | 0 | 21.2 | 0 | 0
C=CCn1c(=O)c(C(=O)Nc2ccccc2O)c(O)c2ccccc21 | 0 | 0 | 0 | 0 | 0 | 0
c1csc(CNc2nc(NCC3CCCCC3)c3sccc3n2)c1 | 0 | 0 | 0 | 0 | 27.1 | 0
CCCN(CCC)Cc1c(C(=O)N/N=C/c2ccco2)nnn1-c1nonc1N | 27 | 0 | 0 | 0 | 0 | 0
CN(C)CCOC(=O)C1(c2ccccc2)CCOCC1 | 0 | 0 | 0 | 0 | 0 | 0
CNc1ccc(Br)cc(C(=O)/C=C/c2ccc(Cl)cc2Cl)c1=O | 0 | 0 | 0 | 0 | 44 | 0
CN(C)S(=O)(=O)c1cc(NC(=O)c2cc(=O)c3ccccc3o2)ccc1Cl | 0 | 0 | 0 | 0 | 0 | 0
COc1cc(C(=O)C(=O)N2CCC(Cc3ccccc3)CC2)cc2ccccc12 | 0 | 0 | 0 | 0 | 0 | 0
CCCCCCCCCCOC(=O)Cn1c(COc2ccc(OC)cc2)[n+](C)c2ccccc21 | 27.7! | 0 | 0 | 0 | 32.3! | 0
CCN1/C(=C/c2ccc3cc(C)ccc3[n+]2CC)Sc2cc(C)c(C)cc21 | 41.4 | 0 | 0 | 0 | 30.8 | 0
CC(C)NC(=O)N(O)C1N(C(C)C)C(=O)N(Cc2ccc3c(c2)OCO3)C1(C)C (centres undefined) | 0 | 0 | 0 | 0 | 30.4 | 0
